TAAR1 ag – human TAAR1 agonists, primary screen, Fluo-8 calcium fluorescence, CHO RD-HGA16 cells. vehicle wells 0%, saturating PEA agonist 100%. activation, % at 3 µM. hit rate 0.99% among 360,000. AID 624467, 2012;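 active means activation above the mean activation of all test compounds in the run plus 3 SD, cut at about 38% in these data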
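Test system: RD-HGA16 (CHO) cells co-expressing Gα16 and hTAAR1 / Benchmarks: DMSO vehicle as 0%, PEA at EC100 as 100% / Repeats: no replicates (n 1) / Measure: % activation from peak over basal fluorescence ratio, DMSO-to-PEA scaled / Timing: 17-24 h plating, Fluo-8 75 min 37 °C, 30 min RT / Technique: kinetic Fluo-8 calcium fluorescence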
TAAR1 antag – human TAAR1 antagonists, primary screen, Fluo-8 calcium fluorescence, CHO RD-HGA16 cells; antagonist; hit rate 1.5% among 360,000; AID 624466, 2012; inhibition, % at 3 µM; Trace amine-associated receptor 1 (Homo sapiens), Q96RJ0;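 active means inhibition above a per-plate cutoff, the mean inhibition of test compounds on that plate plus 3 SD, cut at about 49% in these data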
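Test system – hTAAR1-expressing CHO RD-HGA16 cells, Gα16-coupled · Also added – β-PEA at EC80 concentration, post-compound challenge · Compound – 3 µM, single point · Incubation – dye loading 75 min at 37 °C, then 30 min room temperature · Measured by – Fluo-8 intracellular calcium dye fluorescence, real-time kinetic reads · Benchmarks – vehicle and agonist controls · Replicates – singlicate, one well per test compound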
CHO parental Ca – ATP-evoked calcium signal inhibitors, parental CHO, primary screen, counter-screen for OX1R antagonist project, cell-based, fluorescence, Fluo-8 calcium dye | parental CHO-K1, ATP-induced calcium, Fluo-8 fluorescence | inhibition, % at 5.6 µM | AID 463079, 2010 | hit rate 0.63% among 330,000;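 active means inhibition above that plate's mean sample inhibition plus 3 SD, cut at about 26% in these data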
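Test system: parental CHO cells; detection: calcium-sensitive Fluo-8 fluorescence; evaluation: percent inhibition of calcium signal; also added: ATP as calcium-mobilizing challenge; repeats: one well per compound; control set: ATP-challenged DMSO wells low, unchallenged DMSO wells high; compound: single nominal dose of 5.6 µM per compound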
OX1R antag-1 – antagonists of human orexin 1 receptor (OX1R) | Orexin/Hypocretin receptor type 1 (Homo sapiens), O43613 | OX1R-expressing cells, FRET antagonist read-out | inhibition, % at 6.6 µM | hit rate 1.8% among 330,000; in the data active means inhibition mostly above about 38%, no sharp cut-off; inactive means mostly below about 40%
Target sequence (O43613 whole entry, looked up): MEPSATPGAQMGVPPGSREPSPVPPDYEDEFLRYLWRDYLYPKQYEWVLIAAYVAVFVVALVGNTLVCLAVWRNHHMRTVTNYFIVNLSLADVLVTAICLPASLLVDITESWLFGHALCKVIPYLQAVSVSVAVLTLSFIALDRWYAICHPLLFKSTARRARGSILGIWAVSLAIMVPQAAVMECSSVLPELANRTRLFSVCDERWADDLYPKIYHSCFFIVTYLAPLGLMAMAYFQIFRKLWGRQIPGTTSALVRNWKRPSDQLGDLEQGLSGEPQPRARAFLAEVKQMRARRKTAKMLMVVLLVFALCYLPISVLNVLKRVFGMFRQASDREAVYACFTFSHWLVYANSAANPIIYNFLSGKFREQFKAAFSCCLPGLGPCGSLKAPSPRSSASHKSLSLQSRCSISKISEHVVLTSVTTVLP
OX1R antag-2 – OX1R (HCRTR1) antagonists, primary screen, fluorescence, CHO/OX1R cells, Fluo-8 calcium, orexin A; Orexin/Hypocretin receptor type 1 (Homo sapiens), O43613; Fluo-8 calcium fluorescence; inhibition, % at 5 µM; hit rate 0.43% among 330,000;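 active means inhibition above its plate's threshold, mean inhibition of all tested compounds on the plate plus 3 SD, cut at about 37% in these data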
GPR7 antag – GPR7 receptor antagonists, primary screen, cell-based, fluorescence, single concentration; Neuropeptides B/W receptor type 1 (Homo sapiens), P48145; GPR7-expressing cells, fluorescence antagonist assay; inhibition, % at 4.4 µM; hit rate 1.1% among 290,000; AID 1861, 2009; in the data active means inhibition above about 16%, passing the limit was not always enough;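 further: cells stimulated with the agonist NPW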
nonsel antag count – nonselective antagonists in TAAR1 counter-screen cells, counter-screen for hTAAR1 antagonist project, cell-based, fluorescence, calcium | shares compounds with TAAR1 antag | counterscreen cell line, antagonist mode | inhibition, % at 3 µM | hit rate 77% among 2,400; in the data active means inhibition above about 22%;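 further: CHO-Ga16 host cells stimulated with ATP at an EC80 level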
TAAR1 antag conf – human TAAR1 antagonists, retest of hits, confirmation, cell-based, fluorescence | shares compounds with TAAR1 antag | TAAR1-expressing cells, fluorescence antagonist read-out | hit rate 40% among 2,400 | inhibition, % at 3 µM | AID 651785, 2012; in the data active means inhibition above about 49%;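 further: CHO-Ga16 host cells challenged with agonist PEA near its EC80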
Ga16 nonsel ag – calcium activation in Ga16-expressing cells, counter-screen for TAAR1 antagonist project, cell-based, fluorescence. AID 651953, 2012. agonist counterscreen. shares compounds with TAAR1 antag. hit rate 18% among 2,400. activation, % at 3 µM; in the data active means activation above about 12%
TAAR1 ag counter – TAAR1 activation by candidate antagonists – cell-based, fluorescence, counter-screen for TAAR1 antagonist project | shares compounds with TAAR1 antag | hTAAR1 cell line, agonist mode | activation, % at 3 µM | hit rate 2% among 2,400; in the data active means activation above about 37%;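 further: CHO cells stably expressing TAAR1 with calcium dye readout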
Large screens that a line does not name were inactive (follow-up assays come after a bar, where shown). In the library only some 4.5% were active in any assay of this set; here they are far more common.

COc1cc(-c2cc3nc4ccccc4n3c(N)c2C#N)cc(OC)c1OC	TAAR1 antag 90 | nonsel antag count 34 | TAAR1 antag conf 53 | Ga16 nonsel ag inactive | TAAR1 ag counter inactive
C=CCOC(=O)C1=C(C)NC(SCC(=O)Nc2nccs2)=C(C#N)C1c1cccs1 (stereo not drawn)	TAAR1 antag 53 | nonsel antag count inactive | TAAR1 antag conf inactive | Ga16 nonsel ag inactive | TAAR1 ag counter inactive
O=C1c2ccccc2C(c2nnnn2Cc2ccccc2)N1CCc1c[nH]c2ccccc12 (stereo not drawn)	TAAR1 antag 72 (no result: CHO parental Ca, OX1R antag-1, OX1R antag-2, GPR7 antag) | nonsel antag count 40 | TAAR1 antag conf 62 | Ga16 nonsel ag inactive | TAAR1 ag counter inactive
C/C=C/c1ccc2c(c1)O[C@H](CN(C)CC1CCOCC1)[C@@H](C)CN([C@H](C)CO)S2(=O)=O	none (no result: CHO parental Ca, OX1R antag-1, OX1R antag-2, GPR7 antag)
Cc1c(C(=O)N2C[C@@H](C)O[C@@H](C)C2)oc2c(F)cccc12	none
CCCCOc1cccc2c(=O)n(CC(=O)Nc3ccc4c(c3)OCCO4)ccc12	TAAR1 antag 71 (no result: CHO parental Ca, OX1R antag-1, OX1R antag-2, GPR7 antag) | nonsel antag count 43 | TAAR1 antag conf 88 | Ga16 nonsel ag 13 | TAAR1 ag counter inactive
O=C(O)C1C2C=CC(C2)C1C(=O)NCc1cccc(Cl)c1 (stereo not drawn)	none
CN(CC(=O)Nc1ccc(F)cc1)C(=O)c1cc(-c2cccs2)nn1-c1ccccc1	TAAR1 antag 69 (no result: CHO parental Ca, OX1R antag-1, OX1R antag-2, GPR7 antag) | nonsel antag count 28 | TAAR1 antag conf inactive | Ga16 nonsel ag inactive | TAAR1 ag counter inactive
Cc1cc(/C=C2\C(=N)N3C(SCc4ccccc4)=NSC3=NC2=O)c(C)n1Cc1ccccc1	none
COc1cccc(NC(=O)CSc2nc(O)c(C)c(=O)n2-c2ccc(C)cc2)c1	none
O=C(Cc1ccc([N+](=O)[O-])cc1)N/N=C/c1ccc([N+](=O)[O-])o1	none
O=C(C1=C[C@H](c2coc3ccccc3c2=O)C[C@H](OCc2ccc(CO)cc2)O1)N1CCN(Cc2ccc3c(c2)OCO3)CC1	TAAR1 antag 49.5 | nonsel antag count inactive | TAAR1 antag conf inactive | Ga16 nonsel ag inactive | TAAR1 ag counter inactive
COc1ccc(C2C(C(=O)N3CCN(c4ccccn4)CC3)CC(=O)N2c2ccc(OC)cc2)cc1 (stereo not drawn)	TAAR1 antag 57 | nonsel antag count 26 | TAAR1 antag conf inactive | Ga16 nonsel ag 13 | TAAR1 ag counter inactive
CCN=C1SC(C(=O)Nc2ccc(Cl)c(Cl)c2)CC(=O)N1CC (stereo not drawn)	TAAR1 antag 80 | nonsel antag count 44 | TAAR1 antag conf 66 | Ga16 nonsel ag 13 | TAAR1 ag counter inactive
CCOC(=O)C1=C(COC(=O)/C=C/c2ccc(O)c(OC)c2)NC(=O)NC1C (stereo not drawn)	TAAR1 antag 62 (no result: GPR7 antag) | nonsel antag count 28 | TAAR1 antag conf 51 | Ga16 nonsel ag 13 | TAAR1 ag counter inactive
O=C(Nc1ccc(Oc2ccc(NC(=O)c3ccco3)c(NC(=O)c3ccco3)c2)cc1)c1ccco1	TAAR1 antag 62 | nonsel antag count 29 | TAAR1 antag conf 56 | Ga16 nonsel ag inactive | TAAR1 ag counter inactive
COC1=CC(=O)C(OC)=C(OC)C1=O	none (no result: CHO parental Ca, OX1R antag-1, OX1R antag-2, GPR7 antag)

Compound activity: PubChem, The Scripps Research Institute Molecular Screening Center
